# Measurements as given in ChEMBL document CHEMBL1140211, “The role of molecular modeling in the design of analogues of the fungicidal natural products crocacins A and D” (Bioorg Med Chem, 2008).
# Activity calls are given as the source filed them. The rule behind the calls is not given here.
# Tests used:
# Plasmopara viticola = assay: Inhibition of Plasmopara viticola cytochrome bc1 complex inoculated in vine plant assessed as lowest drug concentration required to control 100% disease applied to leaf 1 hr prior inoculation measured after 6 to 9 days
# How it was run: (§1)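 Spray solutions were made up in reverse osmosis water immediately before use, with Tween 20 at 0.05% by volume final to improve deposit retention. Concentrations tested were 100, 50, 25, 10, 5 and 1 ppm. The breakpoint is the lowest of these six concentrations giving 100% disease control, converted to molar units. Azoxystrobin served as the standard.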
# [1] = (§2) Inhibition of cytochrome bc1 complex in bovine heart mitochondria by NADH oxidase assay; set-up: species or system Bos taurus
# How it was run: (§3)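 Microtitre-plate assay with beef heart mitochondria at a final 68.8 μg/ml in pH 8.0 phosphate buffer. Compounds were diluted in DMSO (2% final) from a top final concentration of 20 ppm. Plates were preincubated 15 min at room temperature, then NADH was added in pH 8.0 phosphate buffer to a final 200 ppm.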
# Bos taurus = species on record: Bos taurus; assay: as §2; how it was run: as §3
# [2] = system: Blumeria graminis f. sp. tritici; assay: Inhibition of Blumeria graminis f. sp. Tritici cytochrome bc1 complex inoculated in wheat plant assessed as lowest drug concentration required to control 100% disease applied to leaf 1 hr prior inoculation measured after 6 to 9 days; how it was run: as §1
# [3] = system: Mycosphaerella graminicola; assay: Inhibition of Mycosphaerella graminicola cytochrome bc1 complex inoculated in wheat plant assessed as lowest drug concentration required to control 100% disease applied to leaf 1 hr prior inoculation measured after 6 to 9 days; how it was run: as §1
# Phytophthora infestans = assay: Inhibition of Phytophthora infestans cytochrome bc1 complex inoculated in tomato plant assessed as lowest drug concentration required to control 100% disease applied to leaf 1 hr prior inoculation measured after 6 to 9 days; how it was run: as §1
# Puccinia triticina = assay: Inhibition of Puccinia triticina cytochrome bc1 complex inoculated in wheat plant assessed as lowest drug concentration required to control 100% disease applied to leaf 1 hr prior inoculation measured after 6 to 9 days; how it was run: as §1
Compound,Activity (Plasmopara viticola) [µM],IC50 [1] [nM],other results
CCOc1ccc(Cc2ccc(C(=O)N/C=C\CCCC(=O)NCC(=O)OC)cc2)cc1,25,9,
CCc1ccc(Cc2ccc(C(=O)N/C=C\CCCC(=O)NCC(=O)OC)cc2)cc1,,16,
CCc1ccc(Oc2ccc(Cn3c(=O)oc4ccc(OCC(=O)OC)cc43)cc2)cc1,,140,
CCc1ccc(Cc2ccc(Cn3c(=O)oc4ccc(NCC(=O)OC)cc43)cc2)cc1,,,Activity (Bos taurus): inactive
COC(=O)CNC(=O)/C=C\C/C=C\NC(=O)/C=C(C)/C=C/[C@H](C)[C@H](OC)[C@H](C)[C@H](/C=C/c1ccccc1)OC [CROCACIN A],45,56,Activity [2]: > 180 µM; Activity [3]: > 180 µM; Activity (Phytophthora infestans): > 180 µM; Activity (Puccinia triticina): 45 µM
CO/C=C(/C(=O)OC)c1ccccc1Oc1cc(Oc2ccccc2C#N)ncn1 [AZOXYSTROBIN],< 1.8,120,Activity [2]: < 1.8 µM; Activity [3]: < 1.8 µM; Activity (Phytophthora infestans): < 1.8 µM; Activity (Puccinia triticina): < 1.8 µM
C/C=C(C)/C=C/C=C/[C@H](OC)[C@@H](C)[C@@H](OC)[C@@H](C)CCc1oc2c(O)c(OC)cc(OC)c2c(=O)c1C [STIGMATELLIN],180,81,Activity [2]: > 180 µM; Activity [3]: > 180 µM; Activity (Phytophthora infestans): > 180 µM; Activity (Puccinia triticina): > 180 µM
CCc1ccc(Cc2ccc(Cn3c(=O)oc4ccc(OCC(=O)OC)cc43)cc2)cc1,,45,
CCCCCCOc1ccc(C(=O)N/C=C\CCCC(=O)NCC(=O)OC)cc1,> 100,21,
COC(=O)CNC(=O)CCC/C=C\NC(=O)/C=C(C)/C=C/[C@H](C)[C@H](OC)[C@H](C)[C@H](/C=C/c1ccccc1)OC [CROCACIN D],25,36,Activity [2]: > 180 µM; Activity [3]: 45 µM; Activity (Phytophthora infestans): 45 µM; Activity (Puccinia triticina): 9 µM
CCCCCCCCCCCCC(=O)N/C=C\CCCC(=O)NCC(=O)OC,> 100,24,
COC(=O)CNC(=O)CCC/C=C\NC(=O)c1ccc(Cc2ccc(I)cc2)cc1,,18,
COC(=O)CNC(=O)CCCc1ccccc1NC(=O)CCCCCCCCCc1ccccc1,,,Activity (Bos taurus): inactive
COC(=O)CNC(=O)CCC/C=C\NC(=O)c1ccc(Cc2ccc(Br)cc2)cc1,10,17,
CCc1ccc(Oc2ccc(C(=O)N[C@H]3C[C@H]3CCC(=O)NCC(=O)OC)cc2)cc1,,900,
CCc1ccc(Oc2ccc(C(=O)NCCOCC(=O)NCC(=O)OC)cc2)cc1,,230,
CCc1ccc(Oc2ccc(C(=O)NCCCCC(=O)NCC(=O)OC)cc2)cc1,,400,
COC(=O)COc1ccc2oc(=O)n(Cc3ccc(Cc4ccc(I)cc4)cc3)c2c1,,75,
